Consider 14 compounds from ChEMBL document CHEMBL3124926, “Identification of highly efficacious glucocorticoid receptor agonists with a potential for reduced clinical bone side effects” (J Med Chem, 2014).

The target of assay [1] is T1, Glucocorticoid receptor (Homo sapiens, UniProt P04150).
T1 sequence (P04150 whole entry): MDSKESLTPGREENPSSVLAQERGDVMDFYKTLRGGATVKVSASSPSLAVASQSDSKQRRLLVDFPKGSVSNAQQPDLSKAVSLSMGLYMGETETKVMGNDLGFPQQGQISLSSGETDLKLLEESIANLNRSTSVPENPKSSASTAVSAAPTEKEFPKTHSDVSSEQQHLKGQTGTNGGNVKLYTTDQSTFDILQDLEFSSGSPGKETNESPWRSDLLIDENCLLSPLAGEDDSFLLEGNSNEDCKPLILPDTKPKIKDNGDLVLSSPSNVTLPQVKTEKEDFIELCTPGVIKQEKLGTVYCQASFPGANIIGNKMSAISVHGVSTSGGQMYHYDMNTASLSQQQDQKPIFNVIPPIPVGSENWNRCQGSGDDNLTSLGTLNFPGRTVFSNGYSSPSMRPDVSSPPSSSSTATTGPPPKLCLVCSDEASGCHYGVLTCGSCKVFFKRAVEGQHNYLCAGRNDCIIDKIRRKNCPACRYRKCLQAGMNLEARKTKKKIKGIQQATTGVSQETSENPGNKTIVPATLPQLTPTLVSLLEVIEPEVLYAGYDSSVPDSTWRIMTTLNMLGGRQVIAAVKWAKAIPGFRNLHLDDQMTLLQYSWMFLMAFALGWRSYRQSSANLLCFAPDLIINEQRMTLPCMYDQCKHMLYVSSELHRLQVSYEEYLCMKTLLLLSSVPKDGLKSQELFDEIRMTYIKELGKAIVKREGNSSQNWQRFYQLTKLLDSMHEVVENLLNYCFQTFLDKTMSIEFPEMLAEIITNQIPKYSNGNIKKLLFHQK
The assay can be described thus: Competitive binding affinity to glucocorticoid receptor (unknown origin) expressed in baculovirus-infected cell system after 1 hr by fluorescence polarization assay in presence of tetramethylrhodamine-labeled dexamethasone. Summed up:
(§1)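 Lysates of baculovirus-infected insect cells co-expressing receptor with HSP-70, HSP-90 and p23 (GR diluted 300-fold, MR 17-fold). Probe 5 nM tetramethylrhodamine-dexamethasone in TES/KCl/molybdate/EDTA/CHAPS/glycerol/DTT buffer, pH 7.4, 1% DMSO. 1 h at room temperature in the dark; fluorescence polarization read (ex 550/em 580 nm). Background set with 2 μM dexamethasone. IC50 from duplicate 11-point curves, four-parameter fit, mean of at least two determinations.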
For orientation: In fluorescence polarisation assays a small probe gives low polarisation when free and higher when bound to something large.

The target in assay [2] is T2, Mineralocorticoid receptor (Homo sapiens, UniProt P08235).
T2 sequence (P08235 whole entry): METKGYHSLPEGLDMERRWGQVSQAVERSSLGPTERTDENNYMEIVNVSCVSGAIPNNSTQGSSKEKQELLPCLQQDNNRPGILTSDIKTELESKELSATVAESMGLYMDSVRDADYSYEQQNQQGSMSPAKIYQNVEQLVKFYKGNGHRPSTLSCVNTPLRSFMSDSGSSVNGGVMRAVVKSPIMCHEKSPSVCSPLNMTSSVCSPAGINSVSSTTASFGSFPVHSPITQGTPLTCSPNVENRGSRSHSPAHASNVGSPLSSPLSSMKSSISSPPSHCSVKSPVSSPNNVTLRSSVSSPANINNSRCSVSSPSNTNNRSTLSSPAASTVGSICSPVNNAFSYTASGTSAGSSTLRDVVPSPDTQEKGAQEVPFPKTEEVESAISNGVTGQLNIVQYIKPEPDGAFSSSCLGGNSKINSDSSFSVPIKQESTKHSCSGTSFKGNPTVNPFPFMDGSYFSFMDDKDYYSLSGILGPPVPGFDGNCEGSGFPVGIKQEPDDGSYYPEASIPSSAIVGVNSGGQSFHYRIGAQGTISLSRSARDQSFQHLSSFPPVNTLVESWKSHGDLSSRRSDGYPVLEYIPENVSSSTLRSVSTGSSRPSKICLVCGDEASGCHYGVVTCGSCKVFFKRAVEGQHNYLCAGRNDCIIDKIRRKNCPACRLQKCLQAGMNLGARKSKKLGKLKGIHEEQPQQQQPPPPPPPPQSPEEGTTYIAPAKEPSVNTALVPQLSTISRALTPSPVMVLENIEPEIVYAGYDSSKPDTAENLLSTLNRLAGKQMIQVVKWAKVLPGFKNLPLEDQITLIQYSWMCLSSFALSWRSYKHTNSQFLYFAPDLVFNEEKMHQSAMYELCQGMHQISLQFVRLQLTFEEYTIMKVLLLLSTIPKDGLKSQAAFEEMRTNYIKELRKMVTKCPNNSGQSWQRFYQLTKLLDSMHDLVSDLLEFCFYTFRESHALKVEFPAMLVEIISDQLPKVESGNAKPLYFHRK
The assay can be described thus: Competitive binding affinity to mineralocorticoid receptor (unknown origin) expressed in baculovirus-infected cell system after 1 hr by fluorescence polarization assay in presence of tetramethylrhodamine-labeled dexamethasone. Summed up: as §1

Assay [3] concerns the target T1, Glucocorticoid receptor. In words: Transrepression activity at glucocorticoid receptor in human fibroblasts assessed as inhibition of IL-1-induced IL-6 production after 18 to 24 hrs. Summed up:
(§2)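 Human foreskin fibroblasts grown in Iscove's medium with 10% charcoal/dextran-treated FBS, plated at 20000/well two days before. Medium replaced, then compound (0.4% DMSO final) and recombinant human IL-1 (1 ng/mL final) added. 18–24 h at 37 °C; IL-6 in medium quantified by electrochemiluminescence, DELFIA or ELISA. IC50 by four-parameter fit of duplicate 11-point curves. Efficacy relative to dexamethasone (100%); top concentration 2 μM.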

For the next assay, the target named is T3, Progesterone receptor (Homo sapiens, UniProt P06401).
T3 sequence (P06401 whole entry): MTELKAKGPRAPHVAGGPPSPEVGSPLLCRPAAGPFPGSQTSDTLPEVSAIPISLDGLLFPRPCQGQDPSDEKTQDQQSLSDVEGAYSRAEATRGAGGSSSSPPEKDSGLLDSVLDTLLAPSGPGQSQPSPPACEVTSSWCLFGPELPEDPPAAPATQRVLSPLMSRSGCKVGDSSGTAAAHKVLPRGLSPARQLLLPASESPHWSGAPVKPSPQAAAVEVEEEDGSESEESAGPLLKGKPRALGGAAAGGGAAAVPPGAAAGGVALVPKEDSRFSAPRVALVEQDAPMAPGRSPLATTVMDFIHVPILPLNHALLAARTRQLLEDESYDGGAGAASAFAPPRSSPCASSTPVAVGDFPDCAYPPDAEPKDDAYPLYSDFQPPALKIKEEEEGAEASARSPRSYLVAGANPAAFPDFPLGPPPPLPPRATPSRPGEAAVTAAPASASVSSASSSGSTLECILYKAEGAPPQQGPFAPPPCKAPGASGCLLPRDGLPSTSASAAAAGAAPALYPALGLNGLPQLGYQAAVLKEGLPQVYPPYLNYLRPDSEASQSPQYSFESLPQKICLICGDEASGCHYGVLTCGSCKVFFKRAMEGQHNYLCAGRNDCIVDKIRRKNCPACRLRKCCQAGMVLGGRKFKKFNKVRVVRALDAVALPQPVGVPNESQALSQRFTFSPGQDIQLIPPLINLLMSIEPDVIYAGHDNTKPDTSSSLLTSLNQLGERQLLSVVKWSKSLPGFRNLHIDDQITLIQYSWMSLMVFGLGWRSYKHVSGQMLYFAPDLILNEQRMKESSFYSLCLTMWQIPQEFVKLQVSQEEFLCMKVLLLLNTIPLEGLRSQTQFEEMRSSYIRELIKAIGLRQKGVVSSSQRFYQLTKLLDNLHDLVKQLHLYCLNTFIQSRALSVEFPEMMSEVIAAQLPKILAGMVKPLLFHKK
In words: Competitive binding affinity to progesterone receptor (unknown origin) expressed in baculovirus-infected cell system after 1 hr by fluorescence polarization assay in presence of tetramethylrhodamine-labeled RU-486. Summed up: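 PR from lysate of insect cells infected with receptor baculovirus alone, diluted 13-fold. Probe 5 nM tetramethylrhodamine-labeled RU-486 in pH 7.4 TES/KCl/molybdate buffer with 1% DMSO. 1 h at room temperature in the dark, then fluorescence polarization (ex 550/em 580 nm). Background set with 2 μM RU-486. IC50 from duplicate 11-point curves, four-parameter logistic fit, mean of at least two determinations.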

The target in assay [4] is T4, Glucocorticoid receptor (Homo sapiens) (UniProt P04150).
T4 sequence (whole entry): T1 sequence (P04150 whole entry)
In words: Transrepression activity at glucocorticoid receptor in human fibroblasts assessed as inhibition of IL-1-induced IL-6 production at 2 uM after 18 to 24 hrs relative to dexomethasone. Summed up: as §2

Assay [5] deals with T4, Glucocorticoid receptor (Homo sapiens). The assay can be described thus: Agonist activity at glucocorticoid receptor in human […] cells assessed as suppression of vitamin D-induced osteocalcin production at 2 uM after 48 hrs by Gla-type osteocalcin ELISA relative to dexomethasone. The format is cell-based. Summed up: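 MG-63 human osteosarcoma cells plated at 20000/well in DMEM/F-12 with 1% charcoal-filtered FBS and 10 μg/mL vitamin C. Medium refreshed next day, then vitamin D (10 nM final) added with compound (2 × 10−6 to 10−10 M), duplicates. Incubated 48 h at 37 °C; supernatant osteocalcin measured by Gla-type ELISA. Vitamin D-only wells = 100%. Max efficacy at 2 μM is relative to dexamethasone (100%).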
On the technique in general: An ELISA detects its analyte on a solid surface through an enzyme-linked reagent.

For `Cc1ccc(F)cc1C(C)(C)CC(O)(Cc1cc2nc(-c3ccccc3)cnc2[nH]1)C(F)(F)F` (stereo unspecified), the IC50 (commonly the midpoint of a concentration-inhibition curve) at Glucocorticoid receptor [1] was 11 nM; in assay [2] it was more than 2000 nM; at Glucocorticoid receptor [3], 170 nM; at Progesterone receptor it was more than 2000 nM. For the same compound, in assay [4], the Emax – broadly, the maximal effect, on the per cent scale that the assay sets – was determined as 82%.
Consider `CC(C)(C[C@@](O)(Cc1cc2ccncc2[nH]1)C(F)(F)F)c1cc(F)ccc1O`, for which the Emax in assay [5] amounted to 68%.
In the case of `COc1ccc(-c2cncnc2)cc1C(C)(C)C[C@@](O)(Cc1cc2ccncc2[nH]1)C(F)(F)F`, in assay [5], the Emax amounted to 45%.
`Cc1ccc(F)cc1C(C)(C)CC(O)(Cc1cc2nc(C(C)C)ncc2[nH]1)C(F)(F)F` (racemic): the IC50 at Glucocorticoid receptor [1] was 26 nM; in assay [2], more than 2000 nM; on Glucocorticoid receptor [3] it was 560 nM; on Progesterone receptor, more than 2000 nM. Besides, the Emax in assay [4] was found to be 50%.
Turning to `Cc1ccc(F)cc1C(C)(C)CC(O)(Cc1cc2nc(N3CCCC3)ncc2[nH]1)C(F)(F)F` (racemic), the IC50 was 18 nM at Glucocorticoid receptor [1], more than 2000 nM in assay [2], 130 nM on Glucocorticoid receptor [3] and more than 2000 nM at Progesterone receptor. In addition, the Emax in assay [4] was found to be 76%.
Take `Cc1ccc(F)cc1C(C)(C)CC(O)(Cc1cc2nc(N3CCOCC3)ncc2[nH]1)C(F)(F)F` (racemic): the IC50 on Glucocorticoid receptor [1] came out at 5 nM; in assay [2], 170 nM; on Glucocorticoid receptor [3], 15 nM; on Progesterone receptor it was 1400 nM. Moreover, the maximal effect (Emax) in assay [4] amounted to 84%.
Take `CC(C)(CC(O)(Cc1cc2ncncc2[nH]1)C(F)(F)F)c1cc(F)ccc1O` (racemic): the IC50 at Glucocorticoid receptor [1] is 7 nM; in assay [2] it was 1150 nM; at Glucocorticoid receptor [3] it was 11 nM; at Progesterone receptor it was more than 2000 nM. Besides, the Emax in assay [5] is 42%.
For `Cc1ccccc1C(C)(C)CC(O)(Cc1cc2ncncc2[nH]1)C(F)(F)F` (racemic), the IC50 is 13 nM on Glucocorticoid receptor [1], 1100 nM in assay [2], 44 nM on Glucocorticoid receptor [3] and more than 2000 nM on Progesterone receptor. In assay [4], the Emax came to 69%.
For `CC(C)(CC(O)(Cc1cc2ncncc2[nH]1)C(F)(F)F)c1cc(F)cc2c1OCC2` (racemic), the IC50 on Glucocorticoid receptor [1] was 7 nM; in assay [2], 1300 nM; on Glucocorticoid receptor [3], 24 nM; at Progesterone receptor, 1400 nM. In addition, the Emax in assay [5] amounted to 26%; in assay [4], 78%.
As to `CC(C)(CC(O)(Cc1cc2ncncc2[nH]1)C(F)(F)F)c1ccccc1S(C)(=O)=O` (racemic), the IC50 at Glucocorticoid receptor [1] was 24 nM; in assay [2] it was more than 2000 nM; at Glucocorticoid receptor [3], 21 nM; at Progesterone receptor, more than 2000 nM. For the same compound, the Emax in assay [5] was 43%; in assay [4] it was 92%.
For the compound `CC(C)(CC(O)(Cc1cc2ncncc2[nH]1)C(F)(F)F)c1cccc(S(C)(=O)=O)c1` (racemic), the IC50 at Glucocorticoid receptor [1] is 840 nM; in assay [2], more than 2000 nM; at Progesterone receptor, more than 2000 nM.
On to `Cc1ccc(F)cc1C(C)(C)CC(O)(Cc1cc2cnncc2[nH]1)C(F)(F)F` (racemic), for which the IC50 at Glucocorticoid receptor [1] amounted to 3 nM; in assay [2], 83 nM; at Glucocorticoid receptor [3], 5 nM; at Progesterone receptor, 490 nM. In addition, the Emax in assay [5] stood at 81%.
Turning to `COc1ccc(F)cc1C(C)(C)CC(O)(Cc1cc2cncnc2[nH]1)C(F)(F)F` (racemic), the IC50 at Glucocorticoid receptor [1] stood at 4 nM; in assay [2], 160 nM; on Glucocorticoid receptor [3], 10 nM; on Progesterone receptor, 1450 nM. In assay [4], the maximal effect (Emax) worked out at 82%.
Turning to `Cc1ccc(F)cc1C(C)(C)CC(O)(Cc1cc2nccnc2[nH]1)C(F)(F)F` (racemic), the IC50 on Glucocorticoid receptor [1] is 57 nM; in assay [2], more than 2000 nM; on Glucocorticoid receptor [3] it was more than 2000 nM; at Progesterone receptor, more than 2000 nM.
